Experimental data: ChEMBL document CHEMBL2177092, “Phosphoramidate ProTides of the anticancer agent FUDR successfully deliver the preformed bioactive monophosphate in cells and confer advantage over the parent nucleoside” (J Med Chem, 2011)

Tested on: L1210
Assay: Ratio of IC50 for Mycoplasma hyorhinis-infected mouse L1210 cells to IC50 for mouse L1210/0 cells after 48 hrs by cell counting
Type: functional
Details: not given
Summary of the method: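 Murine L1210/0 cells were compared with L1210/TK cells, selected for resistance to 5-bromo-2'-dUrd, and with L1210.Hyor cells, chronically infected with Mycoplasma hyorhinis. Cells were grown in DMEM with 10% FBS, 10 mM Hepes and 1 mM pyruvate at 37 °C and 5% CO2, then seeded at 60 000 cells/well with compound. They were Coulter-counted after 48 h. […] Mean of 2–4 experiments.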

Row | Structure (SMILES) | Ratio IC50
1 | CSCC[C@H](NP(=O)(OC[C@H]1O[C@@H](n2cc(F)c(=O)[nH]c2=O)C[C@@H]1O)Oc1ccccc1)C(=O)OCc1ccccc1 (mixture of isomers) | 13
2 | C[C@H](NP(=O)(OC[C@H]1O[C@@H](n2cc(F)c(=O)[nH]c2=O)C[C@@H]1O)Oc1cccc2ccccc12)C(=O)OC1CCCCC1 (mixture of isomers) | 1.4
3 | O=C(OCc1ccccc1)[C@@H]1CCCN1P(=O)(OC[C@H]1O[C@@H](n2cc(F)c(=O)[nH]c2=O)C[C@@H]1O)Oc1ccccc1 (mixture of isomers) | 51
4 | C[C@H](NP(=O)(OC[C@H]1O[C@@H](n2cc(F)c(=O)[nH]c2=O)C[C@@H]1O)Oc1cccc2ccccc12)C(=O)OCC(C)(C)C (mixture of isomers) | 1.9
5 | CC(C)OC(=O)[C@H](C)NP(=O)(OC[C@H]1O[C@@H](n2cc(F)c(=O)[nH]c2=O)C[C@@H]1O)Oc1ccccc1 (mixture of isomers) | 14
6 | CCCOC(=O)[C@H](C)NP(=O)(OC[C@H]1O[C@@H](n2cc(F)c(=O)[nH]c2=O)C[C@@H]1O)Oc1cccc2ccccc12 (mixture of isomers) | 1.2

Tested on: L1210
Assay: Cytostatic activity against Mycoplasma hyorhinis-infected mouse L1210 cells after 48 hrs by cell counting
Type: functional, cell-based
Details: L1210, 48 h
Summary of the method: (§1)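 Suspension leukemia cells in DMEM with 10% FBS, 10 mM Hepes and 1 mM sodium pyruvate at 37 °C under 5% CO2. Seeded at 60 000 cells/well with graded compound levels. Grown 48 h (L1210) or 72 h (CEM), then counted by Coulter counter. Mean ± SD of two to four independent experiments.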

Row | Structure (SMILES) | IC50
7 | CSCC[C@H](NP(=O)(OC[C@H]1O[C@@H](n2cc(F)c(=O)[nH]c2=O)C[C@@H]1O)Oc1ccccc1)C(=O)OCc1ccccc1 (mixture of isomers) | 760 nM
8 | C[C@H](NP(=O)(OC[C@H]1O[C@@H](n2cc(F)c(=O)[nH]c2=O)C[C@@H]1O)Oc1cccc2ccccc12)C(=O)OC1CCCCC1 (mixture of isomers) | 49 nM
9 | O=C(OCc1ccccc1)[C@@H]1CCCN1P(=O)(OC[C@H]1O[C@@H](n2cc(F)c(=O)[nH]c2=O)C[C@@H]1O)Oc1ccccc1 (mixture of isomers) | 18000 nM
10 | C[C@H](NP(=O)(OC[C@H]1O[C@@H](n2cc(F)c(=O)[nH]c2=O)C[C@@H]1O)Oc1cccc2ccccc12)C(=O)OCC(C)(C)C (mixture of isomers) | 180 nM
11 | CC(C)OC(=O)[C@H](C)NP(=O)(OC[C@H]1O[C@@H](n2cc(F)c(=O)[nH]c2=O)C[C@@H]1O)Oc1ccccc1 (mixture of isomers) | 700 nM
12 | CCCOC(=O)[C@H](C)NP(=O)(OC[C@H]1O[C@@H](n2cc(F)c(=O)[nH]c2=O)C[C@@H]1O)Oc1cccc2ccccc12 (mixture of isomers) | 36 nM

Tested on: HeLa
Assay: Cytostatic activity against human HeLa cells […] by cell counting
Type: functional, cell-based
Details: not given

Row | Structure (SMILES) | IC50
13 | CSCC[C@H](NP(=O)(OC[C@H]1O[C@@H](n2cc(F)c(=O)[nH]c2=O)C[C@@H]1O)Oc1ccccc1)C(=O)OCc1ccccc1 (mixture of isomers) | 150 nM
14 | C[C@H](NP(=O)(OC[C@H]1O[C@@H](n2cc(F)c(=O)[nH]c2=O)C[C@@H]1O)Oc1cccc2ccccc12)C(=O)OC1CCCCC1 (mixture of isomers) | 90 nM
15 | O=C(OCc1ccccc1)[C@@H]1CCCN1P(=O)(OC[C@H]1O[C@@H](n2cc(F)c(=O)[nH]c2=O)C[C@@H]1O)Oc1ccccc1 (mixture of isomers) | 1100 nM
16 | C[C@H](NP(=O)(OC[C@H]1O[C@@H](n2cc(F)c(=O)[nH]c2=O)C[C@@H]1O)Oc1cccc2ccccc12)C(=O)OCC(C)(C)C (mixture of isomers) | 700 nM
17 | CC(C)OC(=O)[C@H](C)NP(=O)(OC[C@H]1O[C@@H](n2cc(F)c(=O)[nH]c2=O)C[C@@H]1O)Oc1ccccc1 (mixture of isomers) | 710 nM
18 | CCCOC(=O)[C@H](C)NP(=O)(OC[C@H]1O[C@@H](n2cc(F)c(=O)[nH]c2=O)C[C@@H]1O)Oc1cccc2ccccc12 (mixture of isomers) | 110 nM

Tested on: HeLa
Assay: Cytostatic activity against thymidine-kinase deficient human HeLa cells […]
Type: functional, cell-based
Details: not given

Row | Structure (SMILES) | IC50
19 | CSCC[C@H](NP(=O)(OC[C@H]1O[C@@H](n2cc(F)c(=O)[nH]c2=O)C[C@@H]1O)Oc1ccccc1)C(=O)OCc1ccccc1 (mixture of isomers) | 11000 nM
20 | O=C(OCc1ccccc1)[C@@H]1CCCN1P(=O)(OC[C@H]1O[C@@H](n2cc(F)c(=O)[nH]c2=O)C[C@@H]1O)Oc1ccccc1 (mixture of isomers) | 20000 nM
21 | C[C@H](NP(=O)(OC[C@H]1O[C@@H](n2cc(F)c(=O)[nH]c2=O)C[C@@H]1O)Oc1cccc2ccccc12)C(=O)OCC(C)(C)C (mixture of isomers) | 32000 nM
22 | CC(C)OC(=O)[C@H](C)NP(=O)(OC[C@H]1O[C@@H](n2cc(F)c(=O)[nH]c2=O)C[C@@H]1O)Oc1ccccc1 (mixture of isomers) | 25000 nM
23 | CCCOC(=O)[C@H](C)NP(=O)(OC[C@H]1O[C@@H](n2cc(F)c(=O)[nH]c2=O)C[C@@H]1O)Oc1cccc2ccccc12 (mixture of isomers) | 2500 nM

Tested on: CCRF-CEM
Assay: Cytostatic activity against thymidine-kinase deficient human CEM cells after 72 hrs by cell counting
Type: functional, cell-based
Details: not given
Summary of the method: as §1

Row | Structure (SMILES) | IC50
24 | CSCC[C@H](NP(=O)(OC[C@H]1O[C@@H](n2cc(F)c(=O)[nH]c2=O)C[C@@H]1O)Oc1ccccc1)C(=O)OCc1ccccc1 (mixture of isomers) | 25000 nM
25 | C[C@H](NP(=O)(OC[C@H]1O[C@@H](n2cc(F)c(=O)[nH]c2=O)C[C@@H]1O)Oc1cccc2ccccc12)C(=O)OC1CCCCC1 (mixture of isomers) | 1000 nM
26 | O=C(OCc1ccccc1)[C@@H]1CCCN1P(=O)(OC[C@H]1O[C@@H](n2cc(F)c(=O)[nH]c2=O)C[C@@H]1O)Oc1ccccc1 (mixture of isomers) | 28000 nM
27 | C[C@H](NP(=O)(OC[C@H]1O[C@@H](n2cc(F)c(=O)[nH]c2=O)C[C@@H]1O)Oc1cccc2ccccc12)C(=O)OCC(C)(C)C (mixture of isomers) | 6700 nM
28 | CC(C)OC(=O)[C@H](C)NP(=O)(OC[C@H]1O[C@@H](n2cc(F)c(=O)[nH]c2=O)C[C@@H]1O)Oc1ccccc1 (mixture of isomers) | 30000 nM
29 | CCCOC(=O)[C@H](C)NP(=O)(OC[C@H]1O[C@@H](n2cc(F)c(=O)[nH]c2=O)C[C@@H]1O)Oc1cccc2ccccc12 (mixture of isomers) | 1100 nM

Tested on: CCRF-CEM
Assay: Cytostatic activity against human CEM/0 cells after 72 hrs by cell counting
Type: functional, cell-based
Details: not given
Summary of the method: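 Suspension leukemia cells in DMEM with 10% FBS, 10 mM Hepes and 1 mM sodium pyruvate at 37 °C under 5% CO2. Seeded at 60 000 cells/well with graded compound levels. Grown 48 h (L1210) or 72 h (CEM), then counted by Coulter counter. […] Mean ± SD of two to four independent experiments.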

Row | Structure (SMILES) | IC50
30 | CSCC[C@H](NP(=O)(OC[C@H]1O[C@@H](n2cc(F)c(=O)[nH]c2=O)C[C@@H]1O)Oc1ccccc1)C(=O)OCc1ccccc1 (mixture of isomers) | 280 nM
31 | C[C@H](NP(=O)(OC[C@H]1O[C@@H](n2cc(F)c(=O)[nH]c2=O)C[C@@H]1O)Oc1cccc2ccccc12)C(=O)OC1CCCCC1 (mixture of isomers) | 57 nM
32 | O=C(OCc1ccccc1)[C@@H]1CCCN1P(=O)(OC[C@H]1O[C@@H](n2cc(F)c(=O)[nH]c2=O)C[C@@H]1O)Oc1ccccc1 (mixture of isomers) | 980 nM
33 | C[C@H](NP(=O)(OC[C@H]1O[C@@H](n2cc(F)c(=O)[nH]c2=O)C[C@@H]1O)Oc1cccc2ccccc12)C(=O)OCC(C)(C)C (mixture of isomers) | 490 nM
34 | CC(C)OC(=O)[C@H](C)NP(=O)(OC[C@H]1O[C@@H](n2cc(F)c(=O)[nH]c2=O)C[C@@H]1O)Oc1ccccc1 (mixture of isomers) | 1000 nM
35 | CCCOC(=O)[C@H](C)NP(=O)(OC[C@H]1O[C@@H](n2cc(F)c(=O)[nH]c2=O)C[C@@H]1O)Oc1cccc2ccccc12 (mixture of isomers) | 140 nM

Tested on: not listed separately
Assay: Cytostatic activity against mouse L1210/0 cells after 48 hrs by cell counting
Type: functional, cell-based
Details: L1210/0, 48 h
Summary of the method: as §1

Row | Structure (SMILES) | IC50
36 | CSCC[C@H](NP(=O)(OC[C@H]1O[C@@H](n2cc(F)c(=O)[nH]c2=O)C[C@@H]1O)Oc1ccccc1)C(=O)OCc1ccccc1 (mixture of isomers) | 58 nM
37 | C[C@H](NP(=O)(OC[C@H]1O[C@@H](n2cc(F)c(=O)[nH]c2=O)C[C@@H]1O)Oc1cccc2ccccc12)C(=O)OC1CCCCC1 (mixture of isomers) | 36 nM
38 | O=C(OCc1ccccc1)[C@@H]1CCCN1P(=O)(OC[C@H]1O[C@@H](n2cc(F)c(=O)[nH]c2=O)C[C@@H]1O)Oc1ccccc1 (mixture of isomers) | 350 nM
39 | C[C@H](NP(=O)(OC[C@H]1O[C@@H](n2cc(F)c(=O)[nH]c2=O)C[C@@H]1O)Oc1cccc2ccccc12)C(=O)OCC(C)(C)C (mixture of isomers) | 93 nM
40 | CC(C)OC(=O)[C@H](C)NP(=O)(OC[C@H]1O[C@@H](n2cc(F)c(=O)[nH]c2=O)C[C@@H]1O)Oc1ccccc1 (mixture of isomers) | 50 nM
41 | CCCOC(=O)[C@H](C)NP(=O)(OC[C@H]1O[C@@H](n2cc(F)c(=O)[nH]c2=O)C[C@@H]1O)Oc1cccc2ccccc12 (mixture of isomers) | 30 nM

Tested on: L1210
Assay: Cytostatic activity against thymidine-kinase deficient mouse L1210 cells after 48 hrs by cell counting
Type: functional, cell-based
Details: L1210, 48 h
Summary of the method: as §1

Row | Structure (SMILES) | IC50
42 | CSCC[C@H](NP(=O)(OC[C@H]1O[C@@H](n2cc(F)c(=O)[nH]c2=O)C[C@@H]1O)Oc1ccccc1)C(=O)OCc1ccccc1 (mixture of isomers) | 4100 nM
43 | C[C@H](NP(=O)(OC[C@H]1O[C@@H](n2cc(F)c(=O)[nH]c2=O)C[C@@H]1O)Oc1cccc2ccccc12)C(=O)OC1CCCCC1 (mixture of isomers) | 150 nM
44 | O=C(OCc1ccccc1)[C@@H]1CCCN1P(=O)(OC[C@H]1O[C@@H](n2cc(F)c(=O)[nH]c2=O)C[C@@H]1O)Oc1ccccc1 (mixture of isomers) | 31000 nM
45 | C[C@H](NP(=O)(OC[C@H]1O[C@@H](n2cc(F)c(=O)[nH]c2=O)C[C@@H]1O)Oc1cccc2ccccc12)C(=O)OCC(C)(C)C (mixture of isomers) | 1200 nM
46 | CC(C)OC(=O)[C@H](C)NP(=O)(OC[C@H]1O[C@@H](n2cc(F)c(=O)[nH]c2=O)C[C@@H]1O)Oc1ccccc1 (mixture of isomers) | 1100 nM
47 | CCCOC(=O)[C@H](C)NP(=O)(OC[C@H]1O[C@@H](n2cc(F)c(=O)[nH]c2=O)C[C@@H]1O)Oc1cccc2ccccc12 (mixture of isomers) | 160 nM
